Bioassay records from PubChem BioAssay.
XiGFP reactiv: X-chromosome reactivation activator; XiGFP mouse fibroblasts, % GFP-positive cells imaging, 3 d; cells co-treated with 5-aza-dC sensitizer; scaled so ellipticine positive control = 100%; activation, % at 7.58 µM; actives 0.055% (n = 360,000); AID 743238;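 active means mean normalized replicate activation at least 10% and every replicate at or above 10%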;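 further: 0% = median of on-plate neutral control wells and 100% = ellipticine 6 µM median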
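Assay system: SV40-immortalized XiGFP fibroblast cells, line 68-5-11; buffer or medium: DMEM plus 5-aza-dC sensitizer; compound: one concentration, pinned; timing: compounds 3 days, fix/stain 15 min at room temperature; benchmarks: positive control ellipticine, 6 µM final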
GSIS activator: GLuc luminescence reporter in INS-1E cells, primary screen for activators of glucose-dependent secretion of insulin. INS-1E GLuc reporter insulin secretion, 2-3 h. activation, % at 16.6 µM. actives 0.61% (n = 370,000);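 active means lowest replicate activation of at least 40%, so every replicate reaches that level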;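 further: 0% = median of neutral control wells and 100% = median of IBMX positive control wells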
CaV13 ICDI inh: Primary screen for inhibitors of IQ motif and Ca2+-dependent inactivation inhibitor domain binding in CACNA1D, Förster resonance energy transfer in living cells, …. HEK cells, CFP/YFP FRET ICDI-IQ, plate reader, 10 min; percent FRET-ratio fall versus neutral wells. inhibition, % at 12.3 µM. actives 0.098% (n = 340,000). AID 743397;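 active means mean replicate inhibition of at least 30% and at least 1% of replicates passing that level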;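 further: 0% = median of the neutral control wells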
FXN GAA850 act: activators of GAA850 frataxin (FXN) promoter. activation, % at 6 µM. actives 0.56% (n = 360,000). HEK293 lucGAA850 FXN promoter luciferase reporter, 24 h; percent of 10 µM SAHA response;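 active means activation above the average of all compounds screened plus 3 SD, cutoff fixed separately per campaign, cut at about 7.5% in these data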;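 further: 0% = DMSO wells and 100% = 10 µM SAHA wells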
GAA30 FXN cntr: activates GAA30 frataxin promoter, counter-screen for GAA850 activators; shares compounds with FXN GAA850 act; HEK293 lucGAA30 FXN promoter luciferase, 24 h; DMSO = 0%, 5 µM ipriflavone = 100%; activation, % at 6 µM; actives 66% (n = 1,900); AID 588350;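 active means mean activation above the mean of solvent-only control wells plus 3 SD, cut at about 22% in these data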;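 further: counterscreen of GAA850 promoter hits where activity marks nonselective or luminescence artifacts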
FXN GAA850 conf: confirmation of GAA850 frataxin (FXN) promoter activators. HEK293 lucGAA850 FXN promoter luciferase reporter, 24 h; 100% = activation by SAHA. actives 86% (n = 1,900). activation, % at 6 µM. shares compounds with FXN GAA850 act;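 active means mean activation above a set limit taken from the primary screen, cut at about 8% in these data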;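 further: 0% = DMSO wells and 100% = 10 µM SAHA wells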
* = called active by the depositor; ! = not confirmed by another sample. Shown are actives, neighbours in structure and some others; about 1% of the full set was active somewhere.

`Cc1c(C(=O)N2CCc3ccccc32)oc2c1C(=O)CC(C)(C)C2` gave GSIS activator 4.1, CaV13 ICDI inh -3.3, FXN GAA850 act 11.1*, GAA30 FXN cntr 113.4* and FXN GAA850 conf 40.1*.
`COc1ccccc1NC(=O)COc1cccnc1[N+](=O)[O-]` gave XiGFP reactiv 0.0, GSIS activator 26.4, CaV13 ICDI inh -5.5 and FXN GAA850 act 0.6.
Screening CCCCN(C=O)c1c(CC)nc2ccc(C(=O)NCCc3c[nH]c4ccccc34)cn12 returned XiGFP reactiv 0.1, GSIS activator -7.1, CaV13 ICDI inh -9.2 and FXN GAA850 act -5.1.
`CCOc1cc(N2CCOCC2)c(OCC)cc1NC(=O)COC(=O)c1ccc(Cl)cc1N` gave XiGFP reactiv 0.0, CaV13 ICDI inh -5.1 and FXN GAA850 act 1.9.
CN(/N=C/c1ccncc1)C1=NCCN1 was read as XiGFP reactiv -0.1, GSIS activator -11.7, CaV13 ICDI inh -4.6 and FXN GAA850 act -0.6.
Screening CC(=O)c1ccc(NC(=O)CSc2nc(N)c3cc4c(nc3n2)CCCC4)cc1 returned XiGFP reactiv -0.1, GSIS activator 5.2, CaV13 ICDI inh -5.3, FXN GAA850 act 7.7*, GAA30 FXN cntr 100.7* and FXN GAA850 conf 27.4*.
Screening O=C(N/N=C/c1ccccn1)c1ccc(NC(=O)c2ccccc2Cl)cc1 returned XiGFP reactiv 0.4, GSIS activator 11.7, CaV13 ICDI inh -7.1 and FXN GAA850 act -2.2.
For CC(=O)Oc1ccc(C(=O)Cc2ccccn2)c(O)c1 the results were GSIS activator -0.6, CaV13 ICDI inh -7.4, FXN GAA850 act 11.4*, GAA30 FXN cntr 22.8* and FXN GAA850 conf 11.9*.
COc1ccc(OCCN2C(=O)c3ccccc3C2=O)cc1 was read as XiGFP reactiv 0.1, GSIS activator 10.3, CaV13 ICDI inh -4.7 and FXN GAA850 act 4.1.
For O=C(C[C@H]1CC[C@@H]2[C@H](COC[C@@H](O)CN2C(=O)Nc2ccc(F)cc2)O1)NCCc1ccccc1 the results were XiGFP reactiv 0.1 and GSIS activator -6.5.
For COc1cccc(C#Cc2ccc([C@@H]3[C@H]4CN(S(=O)(=O)c5ccccc5C)CC(=O)N4[C@H]3CO)cc2)c1 the results were XiGFP reactiv 0.1 and GSIS activator -0.1.
COc1ccc(/C=C2\N=C(c3ccccc3)N(c3ccc(C(=O)O)cc3)C2=O)cc1OC was read as XiGFP reactiv 0.0, GSIS activator 71.0*, CaV13 ICDI inh -2.7, FXN GAA850 act 9.3*, GAA30 FXN cntr 41.3* and FXN GAA850 conf 22.8*.
For CCc1ccc(C(=O)NC(CC(C)C)C(=O)O)cc1 (configuration not stated) the results were GSIS activator 3.1, CaV13 ICDI inh -3.9, FXN GAA850 act 20.4*, GAA30 FXN cntr 20.5 and FXN GAA850 conf 6.2.
Screening CCc1ccc(/C=N/Nc2ncnc3nc[nH]c23)cc1 returned XiGFP reactiv 0.2, GSIS activator 19.2, CaV13 ICDI inh -3.5, FXN GAA850 act 11.0*, GAA30 FXN cntr 132.0* and FXN GAA850 conf 54.3*.
Clc1ccc(NNc2ccnc3cc(Cl)ccc23)cc1 was read as CaV13 ICDI inh -4.4 and FXN GAA850 act -2.8.
For COc1cc(/C=C/C(=O)CC(=O)/C=C/c2ccc(O)c(OC)c2)ccc1O the results were XiGFP reactiv 0.0, CaV13 ICDI inh -15.8 and FXN GAA850 act 0.4.
O=[N+]([O-])c1cccc(N/N=C/c2cccc(O)c2O)c1 was read as XiGFP reactiv 0.0, GSIS activator -0.8, CaV13 ICDI inh 6.4, FXN GAA850 act 8.7*, GAA30 FXN cntr 67.3* and FXN GAA850 conf 29.6*.
For O=C(NC1=NN(c2ccccc2)CC1)Nc1ccccc1F the results were XiGFP reactiv 50.3*, GSIS activator -34.7, CaV13 ICDI inh -6.4, FXN GAA850 act 8.5*, GAA30 FXN cntr 45.5* and FXN GAA850 conf 18.2*.
Screening CCc1nc2ccc(C(=O)NCCOc3ccc(OC)cc3)cn2c1N(CC)Cc1cccc(Br)c1 returned XiGFP reactiv 0.2, GSIS activator -17.6, CaV13 ICDI inh -6.3 and FXN GAA850 act -2.7.
For COc1ccc2c3c([nH]c2c1)[C@H](CO)N(C(C)=O)CC31CN(Cc2cc(-c3ccccc3)on2)C1 the results were XiGFP reactiv 0.1 and GSIS activator 4.0.
Screening Clc1ccc(C=Cc2ccccn2)c(Cl)c1 returned XiGFP reactiv 0.3, CaV13 ICDI inh -14.7, FXN GAA850 act 7.7*, GAA30 FXN cntr 119.7* and FXN GAA850 conf 37.0*.
For Cc1cccc(C)c1Nc1nnc(SCc2nc3ccccc3s2)s1 the results were GSIS activator -1.0, CaV13 ICDI inh -8.2, FXN GAA850 act 8.6*, GAA30 FXN cntr 120.8* and FXN GAA850 conf 42.9*.
COc1ccc(/C=C/S(=O)(=O)NCc2ccccc2)cc1OC was read as XiGFP reactiv 0.0, GSIS activator 26.1, CaV13 ICDI inh -15.9, FXN GAA850 act 7.8*, GAA30 FXN cntr 20.4 and FXN GAA850 conf 8.2*.
O=S(=O)(N[C@H]1CC[C@@H](CCn2cc(Cc3ccccc3)nn2)O[C@@H]1CO)c1ccccc1F was read as XiGFP reactiv 0.0 and GSIS activator -14.0.
For O=C(c1ccncc1)N1N=C(C2CCCCC2)CC1(O)C(F)(F)F (configuration not stated) the results were XiGFP reactiv 0.0, GSIS activator 18.5, CaV13 ICDI inh -4.8 and FXN GAA850 act 1.2.
COc1cccc(NC(=O)N(C)C[C@@H]2OCc3ccccc3-c3c(n(C)c4ccccc34)C(=O)N([C@H](C)CO)C[C@@H]2C)c1 was read as XiGFP reactiv -0.8 and GSIS activator -23.8.
For O=[N+]([O-])c1ccc(Nc2ccccc2)c2nonc12 the results were XiGFP reactiv 0.0, GSIS activator -44.3, CaV13 ICDI inh -21.1 and FXN GAA850 act -0.9.
For CC1=CC(=O)N(c2cccc3c(N4C(=O)C=C(C)C4=O)cccc23)C1=O the results were XiGFP reactiv -0.1, CaV13 ICDI inh -5.4, FXN GAA850 act 9.2*, GAA30 FXN cntr 14.8 and FXN GAA850 conf 25.8*.
`O=C(O)Cn1c2ccccc2c2nc3ccccc3nc21` gave FXN GAA850 act 10.2*, GAA30 FXN cntr 104.5* and FXN GAA850 conf 33.0*.
